Columns and labels:
Format in all cases: cell-based
[1] = target: T1, Kir2.1 (Homo sapiens, UniProt P63252); experiment: Two-electrode voltage clamp in Xenopus oocytes, Kir2.1
T1 sequence (P63252 1-427): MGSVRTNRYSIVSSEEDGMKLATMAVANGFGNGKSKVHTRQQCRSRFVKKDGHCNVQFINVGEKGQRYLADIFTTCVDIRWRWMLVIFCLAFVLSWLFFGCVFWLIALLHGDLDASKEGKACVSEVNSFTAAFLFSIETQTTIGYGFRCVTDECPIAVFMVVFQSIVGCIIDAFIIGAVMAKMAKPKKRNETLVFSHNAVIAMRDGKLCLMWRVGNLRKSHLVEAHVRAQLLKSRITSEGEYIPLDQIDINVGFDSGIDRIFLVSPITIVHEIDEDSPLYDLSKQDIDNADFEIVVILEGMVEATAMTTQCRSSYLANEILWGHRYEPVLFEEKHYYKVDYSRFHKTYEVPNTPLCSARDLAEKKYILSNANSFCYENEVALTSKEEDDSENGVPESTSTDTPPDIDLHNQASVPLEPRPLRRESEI
Procedure, shortened: (§1)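 Stage V–VI Xenopus oocytes were defolliculated with 1 mg/mL collagenase and injected with 0.5–10 ng cRNA. They were kept at 16°C in modified L-15 for 24–72 h. Two-electrode voltage clamp at 20–23°C: held at −75 mV and stepped to −120 mV for 200 ms every 5 s, with current at −120 mV tracked over time. Test compound (50 μM) was perfused, then 2 mM Ba2+. Time constant of inhibition derived.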

[2] = target: T2, Kir1.1 (Rattus norvegicus, UniProt P35560); experiment: Two-electrode voltage clamp in Xenopus oocytes, Kir1.1
T2 sequence (P35560 1-391): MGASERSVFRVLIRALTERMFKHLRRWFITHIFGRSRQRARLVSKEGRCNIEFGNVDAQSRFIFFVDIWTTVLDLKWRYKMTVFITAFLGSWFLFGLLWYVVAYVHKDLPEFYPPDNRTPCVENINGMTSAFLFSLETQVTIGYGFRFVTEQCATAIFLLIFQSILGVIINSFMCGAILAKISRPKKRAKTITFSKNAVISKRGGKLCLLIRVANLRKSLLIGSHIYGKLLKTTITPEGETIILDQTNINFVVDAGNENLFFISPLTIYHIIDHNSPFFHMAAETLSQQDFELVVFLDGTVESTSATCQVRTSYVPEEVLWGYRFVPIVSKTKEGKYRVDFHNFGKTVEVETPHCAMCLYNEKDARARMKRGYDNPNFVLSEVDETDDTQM
Procedure, shortened: as §1

[3] = target: T3, Kir2.3 (Homo sapiens, UniProt P48050); experiment: Two-electrode voltage clamp in Xenopus oocytes, Kir2.3
T3 sequence (P48050 1-445): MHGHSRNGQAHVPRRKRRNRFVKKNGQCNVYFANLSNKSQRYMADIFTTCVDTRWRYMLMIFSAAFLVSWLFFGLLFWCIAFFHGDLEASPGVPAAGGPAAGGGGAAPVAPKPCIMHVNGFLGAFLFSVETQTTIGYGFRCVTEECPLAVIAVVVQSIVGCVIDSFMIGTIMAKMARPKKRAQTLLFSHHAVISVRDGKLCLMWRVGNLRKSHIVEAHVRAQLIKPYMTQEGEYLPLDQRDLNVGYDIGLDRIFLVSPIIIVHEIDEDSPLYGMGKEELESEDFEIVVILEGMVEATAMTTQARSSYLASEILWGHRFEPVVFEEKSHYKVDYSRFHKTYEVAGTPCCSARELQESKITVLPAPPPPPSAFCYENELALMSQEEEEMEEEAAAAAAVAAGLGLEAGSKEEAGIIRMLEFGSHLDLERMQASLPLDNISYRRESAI
Procedure, shortened: as §1

[4] = target: T3, Kir2.3; experiment: Whole-cell patch clamp, T-REx-HEK-293-Kir2.3 cells
Procedure, shortened: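 Monoclonal T-REx-HEK-293-Kir2.3 cells were patched after overnight induction with tetracycline (1 μg/mL). Pipette: 135 mM KCl, 1 mM MgCl2 (reduced against rundown), 1 mM EGTA, 10 mM HEPES, 2 mM Na2ATP, pH 7.3. Bath: 135 mM NaCl, 5 mM KCl, pH 7.4. Held at −75 mV and ramped −120 to 120 mV every 5 s, at 20–23°C. Test compound was bath-applied, then 2 mM BaCl2. CRC n = 4–6. τ taken from the time course.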

time constant (τ) of Kir2.1 inhibition ([1]; TEVC oocytes, 50 μM, n = 4): 735 ± 85 s
inhibition at 50 µM ([1]; read-out: inhibition of Kir2.1): 30.2 ± 9.4%
time constant of Kir1.1 inhibition ([2]; TEVC oocytes, 50 μM, n = 8): 95 ± 15 s
inhibition at 50 µM ([2]; read-out: inhibition of Kir1.1): 4.3 ± 1.7%
time constant (τ) of Kir2.3 inhibition ([3]; TEVC oocytes, 50 μM, n = 7): 154 ± 32 s
inhibition at 50 µM ([3]; read-out: inhibition of Kir2.3): 80.9 ± 5%
IC50 ([4]; IC50 Kir2.3, whole-cell patch clamp, T-REx-HEK-293-Kir2.3): ~1000 nM
time constant for inhibition of Kir2.3 ([4]; whole-cell patch clamp, 30 μM, mean ± SEM, n = 4): 23 ± 2 s
Compound: Cc1ccc(OCC(O)Cn2c(=N)n(Cc3ccccc3)c3ccccc32)cc1 (centres unmarked) [Compound 1, 1-(3-benzyl-2-imino-2,3-dihydro-1H-benzo[d]imidazol-1-yl)-3-(p-tolyloxy)propan-2-ol]

Reference: article PMC3254186 (Frontiers in Pharmacology, 2011)
